# Compound activity deposited in PubChem by Johns Hopkins Ion Channel Center.
# MrgX1 antagonist = blocks BAM8-22 activation of human MrgX1 receptor; B-score at 10 µM; MRGX1-HEK293 calcium flux, Fluo-4, BAM8-22 antagonism; hits give low values; 1.3% of 310,000 active; AID 588676; Q96LB2;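 active = calcium-response B-score plate-corrected more than 3 library SD below zero, starting fluorescence within 5 deviations, no agonist response on first addition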;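 note: peak minus trough fluorescence over baseline after final BAM8-22 challenge near maximal dose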
# Target sequence (Q96LB2 whole entry, looked up): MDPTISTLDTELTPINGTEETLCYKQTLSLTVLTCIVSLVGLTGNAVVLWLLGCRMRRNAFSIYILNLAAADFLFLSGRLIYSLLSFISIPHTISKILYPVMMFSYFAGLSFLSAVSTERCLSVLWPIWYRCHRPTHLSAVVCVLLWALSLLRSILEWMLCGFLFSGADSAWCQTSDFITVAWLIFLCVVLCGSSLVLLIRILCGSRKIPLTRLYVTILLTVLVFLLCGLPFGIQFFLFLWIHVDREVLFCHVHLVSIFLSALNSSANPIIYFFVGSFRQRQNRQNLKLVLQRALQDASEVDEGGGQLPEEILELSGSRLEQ
# MrgX1 ag = human MrgX1 receptor agonism, primary screen; AID 588627; MrgX1-HEK293 cells, Fluo-4 calcium fluorescence, agonist mode; hits give high values; B-score at 10 µM; 0.44% of 310,000 active;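 active = calcium response B-score plate-corrected fluorescence ratio at least 3 library SD, with starting fluorescence B-score inside 5 SD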
#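 Test system: Stable human MrgX1 HEK293 cell line | Schedule: Overnight plating before 1 h dye loading | Read-out basis: Baseline-normalised fluorescence change ratio, B-scored | Detection: Kinetic calcium dye fluorescence, Fluo-4 NW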
# RGS4 act = RGS4 potentiation or activation. 0.92% of 310,000 active. HEK293 M3R/inducible RGS4, carbachol calcium flux Fluo4; hits give low values. B-score at 10 µM;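 active = B-score of the integrated calcium signal more than 4 SD below the library mean, with starting fluorescence not abnormally high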;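 note: negative B-score means reduced calcium response which marks RGS4 activation or potentiation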
#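 Material: M3R-expressing HEK293 line, RGS4 induced by doxycycline | Schedule: Overnight RGS4 induction, 30 min dye load 37 °C, 20 min compound RT | Measured by: Fluo4 fluorescence kinetic imaging of calcium | Read-out: Integrated calcium ratio converted to B score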
# MrgX1 PAM = allosterically activates human MrgX1 receptor signaling; Q96LB2; MrgX1-HEK293, Fluo-4 calcium flux, FDSS; hits give high values; B-score at 10 µM; 0.63% of 310,000 active; AID 588675;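 active = plate-corrected calcium response at least 3 library SD above typical, normal starting fluorescence, not activating the receptor alone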;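 note: compound read alongside a low EC10 to EC30 dose of BAM8-22 agonist; peak minus trough fluorescence over baseline measured at the second addition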
# RGS4 inh = human RGS4 inhibition | 0.45% of 310,000 active | P49798 | HEK293 M3R/RGS4 inducible, Fluo-4 calcium flux; hits give high values; triggered by carbachol at its EC20 | B-score at 10 µM;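 active = B-score, a plate-corrected calcium signal, over three deviations above library mean, with baseline fluorescence within five deviations of library mean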;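 note: RGS4 expression induced by doxycycline in cells with stable M3 receptor; B-score is computed from the integrated fluorescence ratio over baseline after carbachol; higher B-score means a larger calcium signal and so more RGS4 inhibition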
# Target sequence (P49798 whole entry, looked up): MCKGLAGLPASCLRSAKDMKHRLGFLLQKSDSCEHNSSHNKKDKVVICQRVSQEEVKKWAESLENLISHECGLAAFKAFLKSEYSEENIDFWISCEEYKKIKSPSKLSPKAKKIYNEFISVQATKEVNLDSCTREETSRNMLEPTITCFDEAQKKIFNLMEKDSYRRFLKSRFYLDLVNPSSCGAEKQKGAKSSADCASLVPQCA
# Starred values were filed as active, the others as inactive; i = inactive; x = not tested or not shown. The list is not random: actives were taken first. Their share in the collection is about 3.5%.
SMILES,MrgX1 antagonist,MrgX1 ag,RGS4 act,MrgX1 PAM,RGS4 inh
N#Cc1cn(Cc2ccncc2)c(=O)[nH]c1=O,i,i,i,i,i
O=C(COC(=O)c1cc(S(=O)(=O)N2CCCCC2)ccc1N1CCOCC1)NC1CCS(=O)(=O)C1 (stereo not drawn),i,i,i,i,i
COc1ccc(/C=C2\S/C(=N/S(=O)(=O)c3cccs3)NC2=O)cc1,i,i,i,i,i
Cc1nc(NCCCn2ccnc2)c2ccccc2n1,i,i,i,i,i
CC(=O)OCCNc1cc(SCc2ccco2)c2nonc2c1[N+](=O)[O-],i,i,i,i,i
CC(C)C(NC(=O)c1ccccc1)c1nnc(SCC(=O)Nc2nccs2)n1C (stereo not drawn),i,i,i,i,i
CCc1c(C)nc(N2CCN(c3ccccc3F)CC2)[nH]c1=O,i,i,i,i,i
CCN(CC)CCOC(=O)c1ccc(NC(=O)CCCN2C(=O)/C(=C/c3cccs3)SC2=S)cc1,i,i,-8.3*,i,i
Nc1c(C(=O)N/N=C/c2cccnc2)oc2nc(-c3ccccc3)cc(-c3ccco3)c12,-6.2*,i,-8.9*,i,i
COc1ccc(/C=C(/C#N)C(=O)Nc2ccccc2C)cc1C(=O)O,i,i,i,i,i
CSc1ccccc1NC(=O)Cn1c([N+](=O)[O-])cnc1C,i,i,i,i,i
CC1Nc2ncnc(N3CCc4ccccc4C3)c2N(Cc2ccc(Br)cc2)C1=O (stereo not drawn),i,i,-9*,i,i
O=C(c1ccc([N+](=O)[O-])cc1)N(Cc1ccc(Cl)cc1)N1C(=O)CCCC1=O,i,54*,i,i,i
CSc1ncccc1C(=O)N1CCCC(N2CCN(c3ccccc3F)CC2)C1 (stereo not drawn),i,i,i,i,i
COCc1ccc(C(=O)N(C)CC2CCCN(CCc3ccc(OC)cc3)C2)o1 (stereo not drawn),i,i,-7.5*,i,i
CCOC(=O)c1cccc(N/C=C/C(=O)c2ccc(OC)c(OC)c2)c1,i,i,-8.3*,i,i
C1=C(c2ccccc2)Nc2ncnn2C1c1ccccc1 (stereo not drawn),i,i,i,8.2*,i
COc1cccc2sc(Nc3nc(-c4ccccn4)cs3)nc12,i,i,-8.7*,7.8*,i
Cc1nccn1CC(=O)N/N=C/c1cccc(O)c1,i,i,i,i,i
CCN(CC)c1nc2c(c(=O)n(C)c(=O)n2C)n1CCCc1ccccc1,i,i,i,i,i
CC(=O)c1cccc(CN(C)CC2CCCN(CCc3ccccc3C)C2)c1 (stereo not drawn),i,i,-7*,i,i
COC(=O)C1=C(C)N=C2SCCC(=O)N2C1/C=C/c1ccccc1 (stereo not drawn),i,i,-7.4*,i,i
COc1ccc(-c2nn(-c3ccccc3)cc2N)cc1,i,i,i,i,i
COc1cc(/C=C2/C(=N)N3N=C(CC(=O)N4CCOCC4)SC3=NC2=O)ccc1OCc1ccc(F)cc1,i,i,i,16*,i
CCC1CCCCN1S(=O)(=O)c1ccc([N+](=O)[O-])cc1 (stereo not drawn),i,i,-7.4*,i,i
SMILES,MrgX1 antagonist,MrgX1 ag,RGS4 act,MrgX1 PAM,RGS4 inh
Cc1nc2ccccc2c2oc(C(=O)NC3CC3)cc12,i,i,i,i,i
CSC1=NCCN1C(=O)c1c(-c2c(F)cccc2Cl)noc1C,i,i,i,i,i
O=C(COc1ccccc1)N1CCN=C1SCc1cccnc1,i,i,i,i,i
Cc1cc(C(=O)COc2ccccc2Cl)c(C)n1-c1ccc2c(c1)OCO2,i,i,-7.5*,i,i
Cc1cccc(C)c1Nc1nnc(SCC(=O)c2ccc(Br)s2)s1,i,i,-7.7*,i,i
COC(=O)c1cc(=O)n(CCc2ccccc2)c(=Nc2ccc(F)cc2)s1,i,i,i,i,i
Oc1ccc(Nc2nnc(-c3ccc(O)cc3)c3ccccc23)cc1,i,i,i,i,i
Cc1ccc(NC(=S)NC2CCCCC2)cc1S(=O)(=O)N(C)C,i,i,i,i,i
CC(C)(C)OC(=O)N1CCN(C(=O)[C@H](Cc2ccc(O)cc2)n2cc(CCO)nn2)CC1,i,i,i,i,i
O=C(NC1CCCC1)c1nc2c(nnn2Cc2ccccc2Cl)c(=O)[nH]1,i,i,i,i,i
COc1cccc(/C=N/N=C(\N)c2nonc2N)c1O,i,i,i,i,i
CCC/C=N/Nc1nnc(Cc2ccc(OC)c(OC)c2)c(=O)[nH]1,i,i,i,i,i
CC(C)[C@H](NC(=O)c1ccccc1)C(=O)OCC(=O)N1CCCc2ccccc21,i,i,i,i,i
CC(C)NC(=O)c1ccc(COc2ccc(C(C)(C)C)cc2)o1,i,i,i,i,i
Cc1ccccc1-n1nnnc1SCC(=O)NCC1CCCO1 (stereo not drawn),i,i,i,i,i
Cc1ccc(S(=O)(=O)N2CCOCC2)cc1NC(=O)Cn1nc(C)c([N+](=O)[O-])c1C,-5*,i,i,i,i
N#C/C(=C/c1ccc(N2CCCCC2)o1)c1cccc(F)c1,-6.4*,i,i,i,i
N#CC1=C(N)SC(N)=C(C#N)C1c1ccoc1,i,37*,i,i,i
CC(C)N(C(=O)c1nn(C)c2c1CSc1ccccc1-2)C1CCCCC1,i,i,i,15*,i
Oc1ccccc1C1=Nc2nc3ccccc3n2C(c2ccccc2)C1 (stereo not drawn),i,i,i,17*,i
Cc1cc(C)c2c(=O)n(CC(=O)Nc3cccc(Cl)c3C)sc2n1,i,i,i,9.5*,i
CC/C(=C\c1oc2cc3ccccc3cc2[n+]1CC)Nc1ccccc1,i,27*,i,i,i
COc1cccc(Oc2cn[nH]c2-c2ccc(OCC(=O)NN)cc2O)c1,i,i,i,i,i
CCc1ccc(OCC(=O)NNC(=S)NC(=O)C2CCCCC2)c(Br)c1,-8.9*,i,i,i,i
COc1ccc(Cl)cc1C(=O)NNC(=S)NC(=O)c1cc(-c2ccccc2)nc2ccccc12,-6.5*,i,-9.8*,i,i
COC(=O)C1=C(C)NC(=O)/C1=C\c1cc(C)n(-c2ccccc2F)c1C,-5.5*,i,i,i,i
